Assay results gathered from unrelated publications.

| Compound | system | setting | quantity | value |
| --- | --- | --- | --- | --- |
| Cc1nnc2sc(C(=O)NCc3ccc(-c4cccnc4F)cc3)c(N)c2c1C | dog, plasma | intravenous | Vd | 0.7 L/kg |
| Oc1c(-n2ccnn2)cnn1-c1cc(N2CCOCC2)ncn1 | female dog, plasma | intravenous, 3 mg/kg | Vd | 0.78 L/kg |
| C=CC(=O)Nc1cc(Nc2nccc(Nc3cc(Cl)c(F)cc3C(C)(C)O)n2)c(OC)cc1N1CC[C@@H](N(C)C)C1 | beagle dog, plasma | intravenous, 1 mg/kg | Vd | 29.5 L/kg |
| CN1CCC(c2ccccc2CC(C)(C)Nc2nc(N3CCOCC3)nc(-n3c(C(F)F)nc4ccccc43)n2)CC1 | dog, plasma | intravenous, 2 mg/kg, single dose | Vd | 9.7 L/kg |
| O=C(NCCN1CCCC1)c1cc(-c2ccc(CN3CCOCC3)cc2)nc2ccc(F)cc12 | male beagle dog, blood | intravenous, 1 mg/kg | Vd | 30 L/kg |
| COCc1nn(Cc2ccc(Cn3ccccc3=O)cc2)cc1C(=O)NCc1nccc(OC)c1F | male beagle dog, plasma | intravenous, 1 mg/kg | Vd | < 1 L |
| CC[C@@H]1CN(C(=O)NCC(F)(F)F)C[C@@H]1c1cnc2cnc3[nH]ccc3n12 | beagle dog, plasma | oral, 1 mg/kg, single dose | Vd/F | 29.1 L/kg |
| CCn1c(=O)c(-c2cc(NC(=O)Nc3ccccc3)c(F)cc2Br)cc2cnc(NC)cc21 | beagle dog, plasma | oral, 5 mg/kg, single dose | Vd/F | 12.7 L/kg |
| COc1ccnc(CNC(=O)c2cn(Cc3ccc(Cn4ccccc4=O)cc3)nc2C(F)(F)F)c1F | male beagle dog, plasma | intravenous, 1 mg/kg | Vd | < 1 L |
